Experimental data: ChEMBL document CHEMBL1152584, “Synthesis of heteroaromatic tropeines and heterogeneous binding to glycine receptors” (Bioorg Med Chem, 2009)
pIC50: −log10 of the molar value.

Assays:
[1] = target: T1, Glycine receptor subunit alpha-1 (Rattus norvegicus) (UniProt P07727); assay: Selectivity ratio of IC50 for GlyR low affinity site to IC50 for GlyR high affinity site in Wistar rat spinal cord
T1 sequence (whole entry): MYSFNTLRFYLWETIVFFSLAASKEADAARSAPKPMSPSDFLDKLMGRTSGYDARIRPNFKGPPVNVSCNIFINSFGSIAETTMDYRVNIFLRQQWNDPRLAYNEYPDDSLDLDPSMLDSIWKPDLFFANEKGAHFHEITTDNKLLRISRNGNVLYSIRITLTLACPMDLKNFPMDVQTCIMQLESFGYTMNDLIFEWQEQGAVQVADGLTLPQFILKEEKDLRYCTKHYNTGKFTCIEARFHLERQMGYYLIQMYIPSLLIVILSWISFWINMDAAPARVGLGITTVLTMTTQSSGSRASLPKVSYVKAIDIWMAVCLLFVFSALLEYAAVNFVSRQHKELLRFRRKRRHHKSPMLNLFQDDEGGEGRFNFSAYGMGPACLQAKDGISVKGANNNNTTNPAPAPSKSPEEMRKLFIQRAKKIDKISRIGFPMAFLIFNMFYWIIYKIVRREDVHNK

[2] = target: T2, Glycine receptor subunit alpha-1 (Rattus norvegicus, UniProt P07727); assay: Displacement of [3H]strychnine from GlyR in Wistar rat spinal cord by scintillation spectrometry
T2 sequence (P07727 whole entry): T1 sequence (whole entry)
Summary of the method: (§1)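 Duplicate aliquots filtered, washed with ice-cold buffer, counted by scintillation. Nonspecific binding defined with 2 mM glycine. IC50 and Hill slope from nonlinear sigmoidal fitting. Two-site fits used pooled data, chosen by F test.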

[3] = target: T2, Glycine receptor subunit alpha-1; assay: Displacement of [3H]strychnine from GlyR high affinity site in Wistar rat spinal cord by scintillation spectrometry; summary of the method: as §1
[4] = target: T2, Glycine receptor subunit alpha-1; assay: Displacement of [3H]strychnine from GlyR low affinity site in Wistar rat spinal cord by scintillation spectrometry; summary of the method: as §1
[5] = target: T3, 5-hydroxytryptamine receptor 3A (Rattus norvegicus, UniProt P35563); assay: Displacement of [3H]granisectron from 5HT3 receptor in Wistar rat forebrain
T3 sequence (P35563 whole entry): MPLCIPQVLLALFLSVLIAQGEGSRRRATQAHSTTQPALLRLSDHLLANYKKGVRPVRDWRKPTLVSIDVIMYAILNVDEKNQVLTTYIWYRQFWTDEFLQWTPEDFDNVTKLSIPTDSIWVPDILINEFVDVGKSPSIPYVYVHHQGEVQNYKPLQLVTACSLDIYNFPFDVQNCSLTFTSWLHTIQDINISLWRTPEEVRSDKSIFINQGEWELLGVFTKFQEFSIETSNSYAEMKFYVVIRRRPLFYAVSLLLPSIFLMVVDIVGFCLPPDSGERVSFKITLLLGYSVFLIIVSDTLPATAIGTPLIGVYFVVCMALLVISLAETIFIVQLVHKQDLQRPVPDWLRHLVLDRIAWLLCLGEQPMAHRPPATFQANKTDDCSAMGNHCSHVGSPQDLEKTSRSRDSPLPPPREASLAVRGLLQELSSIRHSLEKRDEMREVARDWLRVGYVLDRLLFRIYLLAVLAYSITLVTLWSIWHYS
Summary of the method: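 Crude membranes from male rat forebrain (cortex + hippocampus), homogenized in 10 mM HEPES/140 mM NaCl pH 7.5, centrifuged, washed, frozen; thawed and spun before use. Incubated with 0.2 nM [3H]granisetron at 0 °C for 2.5 h. Nonspecific binding defined with 10 µM granisetron.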

[6] = target: T2, Glycine receptor subunit alpha-1; assay: Displacement of [3H]strychnine from GlyR high affinity site in Wistar rat spinal cord by scintillation spectrometry in presence of 10 uM glycine; summary of the method: as §1
[7] = target: T2, Glycine receptor subunit alpha-1; assay: Displacement of [3H]strychnine from GlyR in Wistar rat spinal cord by scintillation spectrometry in presence of 10 uM glycine; summary of the method: as §1
[8] = target: T2, Glycine receptor subunit alpha-1; assay: Displacement of [3H]strychnine from GlyR low affinity site in Wistar rat spinal cord by scintillation spectrometry in presence of 10 uM glycine; summary of the method: as §1

| Structure (SMILES) | Ratio IC50 [1] | pIC50 [2] | pIC50 [3] | pIC50 [4] | pIC50 [5] | pIC50 [6] | pIC50 [7] | pIC50 [8] |
| --- | --- | --- | --- | --- | --- | --- | --- | --- |
| O=C(O[C@H]1C[C@H]2CC[C@@H](C1)N2)c1ccco1 | 1 | 7.10 | – | – | – | – | – | – |
| CN1[C@@H]2CC[C@H]1C[C@@H](OC(=O)c1ccc[nH]1)C2 | 615 | 4.95 | 7.47 | 4.68 | – | – | – | – |
| O=C(O[C@H]1C[C@H]2CC[C@@H](C1)N2)c1cccs1 | 1 | 7.38 | – | – | – | – | – | – |
| O=C(O[C@H]1C[C@H]2CC[C@@H](C1)N2)c1cnc2ccccc2c1 | 1 | 6.78 | – | – | – | – | – | – |
| CN1[C@@H]2CC[C@H]1C[C@@H](OC(=O)c1cc3ccccc3n1C)C2 | 240 | 5.80 | 7.99 | 5.62 | 7.74 | – | – | – |
| CN1[C@@H]2CC[C@H]1C[C@@H](OC(=O)c1ccco1)C2 | 200 | 5.25 | 7.30 | 5.00 | – | – | – | – |
| CN1[C@@H]2CC[C@H]1C[C@@H](OC(=O)c1cccn1C)C2 | > 1 | 5.12 | – | – | – | – | – | – |
| O=C(O[C@H]1C[C@H]2CC[C@@H](C1)N2)c1cccnc1 | 1 | 7.00 | – | – | – | – | – | – |
| Cn1c(C(=O)O[C@H]2C[C@H]3CC[C@@H](C2)N3)cc2ccccc21 | 11 | 7.47 | 7.94 | 6.90 | 7.60 | 8.97 | 7.15 | 6.87 |
| CN1[C@@H]2CC[C@H]1C[C@@H](OC(=O)c1cccs1)C2 | 47 | 5.72 | 7.05 | 5.37 | – | – | – | – |
| CN1[C@@H]2CC[C@H]1C[C@H](OC(=O)c1cc3ccccc3[nH]1)C2 | 133 | 5.33 | 7.22 | 5.10 | – | – | – | – |
| O=C(O[C@H]1C[C@H]2CC[C@@H](C1)N2)c1cc2ccccc2[nH]1 | 1 | 6.63 | – | – | 7.49 | – | – | – |
| CN1[C@@H]2CC[C@H]1C[C@@H](OC(=O)c1cnc3ccccc3c1)C2 | 76 | 5.72 | 7.14 | 5.26 | – | – | – | – |
| O=C(O[C@H]1C[C@H]2CC[C@@H](C1)N2)c1ccc[nH]1 | 1 | 6.89 | – | – | – | – | – | – |
| CN1[C@@H]2CC[C@H]1C[C@@H](OC(=O)c1cccnc1)C2 | 390 | 5.37 | 7.23 | 4.64 | – | – | – | – |
